Assay results gathered from unrelated publications.
Each line is one published result; the experiments were not run side by side. ≈ marks a conversion by molar mass, not a printed value.
CYP2B6: Cytochrome P450 2B6 (CYP2B6, Homo sapiens, UniProt P20813)

c1ccc(Oc2ccc(Nc3ccc4ncc(OCC5CCNCC5)nc4c3)cc2)cc1  EC50 (HeLa; cell growth or viability, XTT; 7 days): 20.9 µM
CC(C)n1ncc2c(C(=O)NCC3(C)CNC3)cc(C3CC3)nc21  viability (HeLa; cell growth or viability, neutral red; 0.11 µM): 99.9%
Cc1cc(S(=O)(=O)NC2CC(N3CCN(CC4CCN(c5ccc(NC6CCC(=O)NC6=O)cc5C)CC4)CC3)C2)ccc1Nc1ncc(C(F)(F)F)c(N2CCC[C@](C)(O)C2)n1 (some centres unmarked)  clearance (rat, plasma; intravenous, 2 mg/kg): 26 mL/min/kg
C[C@H]1Oc2cc(cnc2N)-c2c(nn(C)c2C#N)CN(C)C(=O)c2ccc(F)cc21  CL/F (male Sprague-Dawley rat, plasma; oral, 5 mg/kg, single dose): 50 mL/min/kg
CSc1ccccc1C(=O)NCCn1cc(C(=O)NCc2cccc(C)n2)c(=O)c2cc3c(cc21)OC(F)(F)O3  IC50 (CYP2B6; enzyme activity, inhibitor; human, liver microsomes; 20 min, without NADPH, with preincubation): > 100 µM
Cc1cc(S(=O)(=O)N[C@]2(C)C[C@@H](N3CCN(CC4CCN(c5ccc6c(c5F)n(C)c(=O)n6C5CCC(=O)NC5=O)CC4)CC3)C2)ccc1Nc1ncc(C(F)(F)F)c(N2CCC[C@](C)(O)C2)n1 (some centres unmarked)  clearance (rat, plasma; intravenous, 2 mg/kg): 62 mL/min/kg
CCCCCCCCCCCCCCCCCC(=O)O  CC50 (HeLa; cell growth or viability, MTT; 48 h): 90.6 µg/mL (≈ 318 µM)
CNS(=O)(=O)c1ccc(Nc2ncc(C(F)(F)F)c(N3CCC(C)(O)CC3)n2)c(C)c1  clearance (rat, plasma; intravenous, 2 mg/kg): 52 mL/min/kg
c1ccc(COc2ccc(Nc3ccc4ncc(OCC5CCNCC5)nc4c3)cc2)cc1  EC50 (HeLa; cell growth or viability, XTT; 7 days): > 30 µM
CSc1ccccc1C(=O)NCCn1cc(C(=O)NCc2cccc(C)n2)c(=O)c2cc3c(cc21)OCO3  IC50 (CYP2B6; enzyme activity, inhibitor; human, liver microsomes; 20 min, without NADPH, with preincubation): > 100 µM
CC(C)[C@@H]1NC(=O)[C@@H](CCCCN)NC(=O)[C@H]([C@@H](C)O)NC(=O)[C@@H](CCCN)NC(=O)[C@H](Cc2ccccc2)NC(=O)[C@@H](Cc2ccccc2)NC1=O  haemolysis (haemolysis; human; 100 µM): < 10%
Cc1cc(S(=O)(=O)N[C@H]2CC[C@H](CN3CCN(c4ccc(C5CCC(=O)NC5=O)c(Cl)c4)CC3)CC2)ccc1Nc1ncc(C(F)(F)F)c(N2CCC[C@](C)(O)C2)n1 (some centres unmarked)  clearance (rat, plasma; intravenous, 2 mg/kg): 15 mL/min/kg
OCc1ccc(-c2nn(Cc3ccccc3)c3ccccc23)o1  IC50 (CYP2B6; enzyme activity, inhibitor; human, liver microsomes): 5.1 µM
CC(C)[C@@H]1NC(=O)[C@@H](CCCNC(=N)N)NC(=O)[C@H](C)NC(=O)[C@@H](CCCN)NC(=O)[C@H](Cc2ccccc2)NC(=O)[C@@H](Cc2ccccc2)NC1=O  haemolysis (haemolysis; human; 100 µM): < 10%
